Measurements from ChEMBL document CHEMBL4699605, “Synthesis and biological evaluation of novel flexible nucleoside analogues that inhibit flavivirus replication in vitro” (Bioorg Med Chem, 2020).
pEC50, pIC50: −log10 of the molar value.

Legend:
dengue virus type 2 = assay: Antiviral activity against DENV-2 infected in African green monkey Vero cells assessed as virus titer reduction incubated for 48 hrs by plaque assay; type: functional, organism-based
[1] = Inhibition of Dengue virus 2'-O methyltransferase incubated for 15 mins followed by [methyl-3-H]-AdoMet addition and measured after 30 mins by microbeta counter method
In short: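 DENV-3 2′-O-MTase (0.5 µM) in 40 mM Tris-HCl pH 7.5 and 5 mM DTT with 1 µM capped RNA GpppAC5 and 10 µM AdoMet containing [3H]AdoMet, 30 °C for 30 min. Stopped by 20-fold dilution in ice-cold 100 µM AdoHcy. RNA captured on DEAE filter, washed, and transferred radioactivity counted. Inhibitor serially diluted, points in triplicate; IC50 from logistic dose-response fit with slope factor.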

[2] = Inhibition of Dengue virus N-7 methyltransferase incubated for 15 mins followed by [methyl-3-H]-AdoMet addition and measured after 15 mins by microbeta counter method

| Compound | pEC50 (dengue virus type 2) | pIC50 [1] | pIC50 [2] |
| --- | --- | --- | --- |
| C#C[C@@]1(O)[C@H](O)[C@@H](CO)O[C@H]1n1ccc2c(N)ncnc21 | 6.19 |  |  |
| Nc1ncnc2c1ncn2[C@@H]1O[C@H](C[C@@H](N)CC[C@H](N)C(=O)O)[C@@H](O)[C@H]1O [SINEFUNGIN] |  | 7.39 | 7.52 |
